XiGFP reactiv = X-chromosome reactivation activator. 0.055% of 360,000 active. AID 743238. activation, % at 7.58 µM. XiGFP mouse fibroblasts, % GFP-positive cells imaging, 3 d; cells co-treated with 5-aza-dC sensitizer; scaled so ellipticine positive control = 100%;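 active = mean normalized replicate activation at least 10% and every replicate at or above 10%; inconclusive = only one of the two criteria met; inactive = mean below 10% and not all replicates reach 10%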
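System: 68-5-11 XiGFP fibroblast line | Buffer or medium: DMEM containing 5-aza-dC | Compound: Single point | Times: Compounds 3 days, fix/stain 15 min at room temperature | Benchmarks: Positive control ellipticine, 6 µM final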
DENV2 CPE = inhibitors of DENV2 cytopathic effect; DENV2-infected cells, cytopathic effect rescue, plate reader; CPE inhibition, % at 9.99 µM; 1.7% of 350,000 active; in the data active = CPE inhibition above about 20%, passing the limit was not always enough; inconclusive = no clear call, values can overlap the other calls; tested in BHK-21 cells
PglD inh = inhibitors of Campylobacter jejuni PglD acetyltransferase; 0.098% of 360,000 active; inhibition, % at 12.5 µM; purified PglD enzyme, DTNB colorimetric CoA detection; AID 602405; in the data active = inhibition above about 16%, passing the limit was not always enough; inconclusive = no clear call, values can overlap the other calls
C2C12 statin = suppression of simvastatin myotoxicity; rescue of ATP level, % at 7.49 µM; 0.78% of 330,000 active; C2C12 myotubes + simvastatin, ATP luminescence, 48 h; scaled: DMSO 0, geranylgeraniol control 100;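 active = mean ATP rescue above about 67%, or every replicate alone reaching that limit, limit read from the data, passing the limit was not always enough; inconclusive = no clear call, values can overlap the other calls; inactive = mean under the limit and some replicate under it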;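 also: myotubes were challenged with 10 µM simvastatin during compound exposure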
E-selectin induc = E-selectin induction on HUVECs. HUVEC E-selectin immunofluorescence imaging; normalized: neutral wells 0, TNF-alpha wells 100. P16581. 0.37% of 260,000 active. activation, % at 7.58 µM;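 active = mean E-selectin-positive cell signal at least 10% of the positive control, reached in at least 60% of replicates, without over 20% cell loss; inconclusive = no rule given, readout overlaps actives, possibly toxicity-flagged; inactive = the rest, including those meeting only one limit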
Target sequence (P16581 whole entry, looked up): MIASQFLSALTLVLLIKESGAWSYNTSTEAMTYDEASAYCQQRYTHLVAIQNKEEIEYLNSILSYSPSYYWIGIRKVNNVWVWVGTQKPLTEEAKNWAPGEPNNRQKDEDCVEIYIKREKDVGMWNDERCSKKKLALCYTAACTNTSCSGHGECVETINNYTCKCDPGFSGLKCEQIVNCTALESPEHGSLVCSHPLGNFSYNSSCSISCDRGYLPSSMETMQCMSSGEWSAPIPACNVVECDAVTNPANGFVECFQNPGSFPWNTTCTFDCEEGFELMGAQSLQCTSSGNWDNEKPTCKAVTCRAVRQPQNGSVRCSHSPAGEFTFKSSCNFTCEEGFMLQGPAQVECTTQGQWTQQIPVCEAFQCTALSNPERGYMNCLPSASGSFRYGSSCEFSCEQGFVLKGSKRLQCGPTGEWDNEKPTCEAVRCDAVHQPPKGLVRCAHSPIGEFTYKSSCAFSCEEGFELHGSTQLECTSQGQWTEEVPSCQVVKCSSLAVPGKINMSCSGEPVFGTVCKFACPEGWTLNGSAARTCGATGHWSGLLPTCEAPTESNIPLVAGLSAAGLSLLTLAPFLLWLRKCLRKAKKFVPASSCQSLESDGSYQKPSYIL
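System: HUVEC / Compound: single concentration / Signal: immunofluorescence imaging / Read-out: percent E-selectin-positive cells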
FGF22 binding = FGF22 (human) thermal shift binding; activity (Tm shift, normalised), % at 9.99 µM; 1.5% of 340,000 active; AID 651658; recombinant FGF22 thermal shift, SYPRO orange fluorescence; percent of sucrose octasulfate shift, DMSO zero; Q9HCT0;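 active = mean Tm shift, scaled 0 neutral to 100 positive control, at about 1.3% or above, every replicate too, limit read from the data; inconclusive = no clear call, values can overlap the other calls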
Target sequence (Q9HCT0 whole entry, looked up): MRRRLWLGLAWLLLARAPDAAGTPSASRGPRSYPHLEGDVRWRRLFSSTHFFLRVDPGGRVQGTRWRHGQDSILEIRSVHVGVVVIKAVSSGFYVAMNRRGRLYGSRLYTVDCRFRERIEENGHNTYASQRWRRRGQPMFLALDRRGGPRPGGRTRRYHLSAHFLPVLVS
Of the large screens only hits and unclear results are named; the others gave an inactive call; ! = not active in a repeat. An excerpt weighted towards active compounds, which were near 3.3% of everything screened.

CO[C@@H]1CN(C)C(=O)c2ccc(NS(C)(=O)=O)cc2OC[C@@H](C)NC[C@@H]1C	none
COc1ccc2c3c([nH]c2c1)[C@@H](CO)NCC31CCN(Cc2ccc(F)cc2)CC1	DENV2 CPE 24 (no result: PglD inh, C2C12 statin, FGF22 binding)
O=C1CN(C(=O)COC(=O)CNS(=O)(=O)c2ccccc2)c2ccccc2N1	FGF22 binding 43.4 (no result: PglD inh, C2C12 statin, E-selectin induc)
CC(=O)c1ccc(NC(=O)CN2C(=O)/C(=C/C=C/c3ccccc3)SC2=S)cc1	FGF22 binding 1.4 (no result: C2C12 statin, E-selectin induc)
COc1ccc(S(=O)(=O)Nc2ccc3c(c2)C(=O)N([C@H](C)CO)C[C@@H](C)[C@H](CN(C)C(=O)Nc2ccc(F)cc2)OCCCC[C@@H](C)O3)cc1	DENV2 CPE inconclusive
Cc1cccc(C)c1N1C(=O)CC(Sc2ccccc2N)C1=O (stereo not given)	FGF22 binding 44 (no result: C2C12 statin)
C[C@H](CO)N1C[C@H](C)[C@@H](CN(C)C(=O)C2CCCCC2)Oc2cc(-c3ccncc3)ccc2S1(=O)=O	none (no result: DENV2 CPE, PglD inh, FGF22 binding)
COc1ccc(-c2ccc([C@@H]3[C@H]4CN(C(=O)NC(C)C)CCCCN4[C@H]3CO)cc2)cc1	none
COc1ccccc1NC(=O)Nc1ccncc1	none (no result: PglD inh, C2C12 statin, E-selectin induc)
C[C@H](CO)N1C[C@H](C)[C@H](CN(C)S(=O)(=O)c2cn(C)cn2)Oc2ccc(NC(=O)Cc3cn(C)c4ccccc34)cc2C1=O	none (no result: E-selectin induc)
CCC(=O)Nc1cc(-c2cc3ccccc3oc2=O)ccc1OC	FGF22 binding 42.9 (no result: PglD inh, C2C12 statin, E-selectin induc)
Cc1noc(C)c1S(=O)(=O)Nc1ccc2c(c1)C(=O)N([C@H](C)CO)C[C@H](C)[C@@H](CN(C)CC1CC1)OCCCC[C@@H](C)O2	none (no result: C2C12 statin)
CC(=O)c1cccc(NC(=O)Cn2cnc(S(=O)(=O)N3CCCCC3)c2)c1	none
O=C(NCc1ccccn1)C1CCN(S(=O)(=O)c2ccccc2F)CC1	none
CC(C)(C)N1CC(C(=O)O)CC1=O (stereo not given)	FGF22 binding 43 (no result: E-selectin induc)
COc1cc(NC(=O)c2nccn2C)cc(C(=O)Nc2cccc(C(F)(F)F)c2)c1	DENV2 CPE 110!
C/C=C/c1ccc([C@H]2[C@@H](CO)N(C(=O)c3cnccn3)C23CN(C(=O)CC)C3)cc1	none (no result: PglD inh, C2C12 statin)
CC(C)c1ccc(CNC(=O)C(=O)Nc2nccs2)cc1	FGF22 binding 43 (no result: PglD inh, C2C12 statin, E-selectin induc)
CCCN1C[C@H](C)[C@H](OC)CN(C)C(=O)c2cc(NC(=O)Nc3ccccc3F)ccc2OC[C@H]1C	none
COC1=CC(=O)OC(c2cccc(OC)c2)C1 (stereo not given)	none (no result: PglD inh, C2C12 statin)
O=S(=O)(CCN1CCCCC1)CCS(=O)(=O)CCN1CCCCC1	FGF22 binding 44 (no result: PglD inh)
CC=Cc1ccc2n(c1=O)C[C@@H]1[C@@H](CO)[C@H](C(=O)NC3CCCC3)N(Cc3ccncc3)[C@H]21 (mixture of isomers)	none
CCOc1ccc(Oc2nc(NCC(C)C)nc(N(C)C)n2)nn1	none (no result: XiGFP reactiv, DENV2 CPE, E-selectin induc, FGF22 binding)
CCCc1cc(=O)[nH]c(SCc2nc3ccc([N+](=O)[O-])cc3[nH]2)n1	FGF22 binding 43 (no result: PglD inh, C2C12 statin)
CCc1nc(CN2CCCC(C(=O)c3ccc4c5c(cccc35)CC4)C2)c(C)[nH]1 (stereo not given)	FGF22 binding 44 (no result: PglD inh, C2C12 statin, E-selectin induc)
Cc1ccc(S(=O)(=O)Nc2ccc3c(c2)CC(=O)N([C@@H](C)CO)C[C@@H](C)[C@H](CN(C)Cc2ccc(-c4ccccc4)cc2)O3)cc1	C2C12 statin 103.1 (no result: XiGFP reactiv, E-selectin induc)
O=C(C[C@H]1CC[C@@H](NC(=O)C2CCC2)[C@H](CO)O1)NCc1ccccc1Cl	none
Cc1ccc(NC(=O)/C=C/C(=O)O)c([N+](=O)[O-])c1	none (no result: XiGFP reactiv, DENV2 CPE, C2C12 statin, E-selectin induc, FGF22 binding)
COCC(=O)Nc1ccc2c(c1)OC[C@@H](C)N(Cc1cc(F)ccc1F)C[C@@H](C)[C@@H](OC)CN(C)C2=O	DENV2 CPE 31
COCc1cn(CC[C@H]2CC[C@@H](NC(=O)Cc3cccnc3)[C@H](CO)O2)nn1	none
COc1ccc2c3c([nH]c2c1)[C@H](CO)N(Cc1ccc2c(c1)OCO2)CC31CN(C(=O)Nc2c(C)noc2C)C1	none (no result: PglD inh, C2C12 statin)
CO[C@@H]1CN(C)C(=O)c2ccc(NC(=O)c3cccc(F)c3)cc2OC[C@H](C)N(C)C[C@H]1C	DENV2 CPE 37
Cc1ccc(NC(=S)N2CCN(C(=O)C3CCCO3)CC2)c(C)c1 (stereo not given)	C2C12 statin 100.3 (no result: XiGFP reactiv, DENV2 CPE, E-selectin induc, FGF22 binding)
C[C@@H]1CN([C@H](C)CO)C(=O)c2cc(NC(=O)Nc3ccc(C(F)(F)F)cc3)ccc2O[C@@H](C)CCCCO[C@H]1CN(C)S(=O)(=O)c1ccc(Cl)cc1	none (no result: C2C12 statin)
Cc1ccc(S(=O)(=O)Nc2ccc3c(c2)C(=O)N([C@@H](C)CO)C[C@@H](C)[C@@H](CN(C)S(=O)(=O)c2cccs2)OCCCC[C@@H](C)O3)cc1	DENV2 CPE 39.6 (no result: C2C12 statin)
CC(C)[C@H](NC(=O)OCc1ccccc1)C(=O)OCC(=O)NCc1ccco1	FGF22 binding 43.1
CC(=O)c1ccc(NS(=O)(=O)c2ccc3ccccc3c2)cc1	none (no result: XiGFP reactiv, DENV2 CPE, C2C12 statin, E-selectin induc, FGF22 binding)
CS(=O)(=O)N1CC2(C1)[C@H](c1ccccc1)[C@H](CO)N2C(=O)c1ccccc1	none (no result: PglD inh, C2C12 statin)
C[C@H]1CN([C@@H](C)CO)C(=O)c2cc(Br)cnc2O[C@@H]1CN(C)Cc1ccncc1	none
COC(=O)c1c(NC(=O)C(Cl)Cl)sc2c1C(C(=O)OC)CC2 (stereo not given)	DENV2 CPE 122.4 (no result: PglD inh, C2C12 statin)
COCC#Cc1ccc2c(c1)O[C@H](CN(C)C(=O)Nc1ccc(OC)cc1)[C@H](C)CN([C@H](C)CO)S2(=O)=O	DENV2 CPE inconclusive
Fc1cccc(NC(=S)NCCc2ccccc2)c1	FGF22 binding 1.7
O=C(CN1CCc2ccccc2C1)NC1CCCC1	FGF22 binding 43.1 (no result: PglD inh, C2C12 statin)
COCCNC(=S)N=Nc1c(O)[nH]c2c(C)cc(C)cc12	FGF22 binding 43.5 (no result: PglD inh, C2C12 statin)
N#CC1=C(N)OC2=C(C(=O)CCC2)[C@]12C(=O)N(CC(N)=O)c1ccccc12	C2C12 statin 109 (no result: XiGFP reactiv, DENV2 CPE, E-selectin induc, FGF22 binding)
CN(c1nc2nonc2nc1NC1CC1)C1CCOC1 (stereo not given)	FGF22 binding 43

Bioassay records as filed in PubChem.
